Key:
Rattus norvegicus [1] = assay: Hypocholesterolemic activity in Sprague-Dawley rat assessed as serum cholesterol level at 10 mg/kg/day, po administered via intubation measured on day 4 by Liebermann-Burchard method relative to control; assay type: functional
Summary of the method: (§1)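 Male Sprague-Dawley rats given compound homogenized in 1% CMC once daily at 11:00 a.m. by oral intubation needle (0.2 cc), doses calculated on weekly body weights; tail-vein blood drawn 24 h after last dose; nonhemolyzed serum (30 μ) assayed by modified Liebermann-Burchard method; N = 8; % of control, mean ± SD; Student's t test.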

Rattus norvegicus [2] = assay: Hypocholesterolemic activity in Sprague-Dawley rat assessed as serum cholesterol level at 10 mg/kg/day, po administered via intubation measured on day 10 by Liebermann-Burchard method relative to control; assay type: functional; summary of the method: as §1
Rattus norvegicus [3] = assay: Hypocholesterolemic activity in Sprague-Dawley rat assessed as serum cholesterol level at 10 mg/kg/day, po administered via intubation measured on day 16 by Liebermann-Burchard method relative to control; assay type: functional; summary of the method: as §1
Rattus norvegicus [4] = assay: Toxicity in Sprague-Dawley rat assessed as increase in body weight at 10 mg/kg/day measured on day 10 (reference value: 160 +/- 13%); assay type: organism-based; settings: in vivo
Rattus norvegicus [5] = assay: Toxicity in Sprague-Dawley rat assessed as increase in body weight at 10 mg/kg/day measured on day 16 (reference value: 195 +/- 16%); assay type: organism-based; settings: in vivo
Rattus norvegicus [6] = assay: Uterotrophic activity in ovariectomized weaned Sprague-Dawley rat assessed as uterine weight at 10 mg/kg/day measured after 3 days (reference value: 100 +/- 15%); assay type: ADME, organism-based, Uterus; settings: in vivo, 72 h
Summary of the method: (§2)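 Weaned rats were ovariectomized and left untreated for 3 days. They were then dosed for 3 days with 17-ethinylestradiol 10 µg/kg/day or test compound 10 mg/kg/day, with 1% CMC as the vehicle control. Rats were then killed and the uterus removed, trimmed and weighed. Results are % of control uterine weight, mean ± SD; N = 7; Student's t test.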

Rattus norvegicus [7] = assay: Uterotrophic activity in ovariectomized weaned Sprague-Dawley rat assessed as uterine weight at 10 ug/kg/day measured after 3 days (reference value: 100 +/- 15%); assay type: ADME, organism-based, Uterus; settings: in vivo, 0.01 mg/kg, 72 h; summary of the method: as §2

Row | SMILES | Activity (Rattus norvegicus [1]) | Activity (Rattus norvegicus [2]) | Activity (Rattus norvegicus [3]) | Activity (Rattus norvegicus [4]) | Activity (Rattus norvegicus [5]) | Activity (Rattus norvegicus [6]) | Activity (Rattus norvegicus [7])
1 | CCCCCCCCCCCCCC(=O)CC | 64% | 83% | 92% | 167% | 212% | – | –
2 | CCCCCCCCCCCCCC(C)=O | 114% | 113% | 98% | 156% | 233% | – | –
3 | CCCCCCCCCCCCCCCCC(C)=O | 79% | 86% | 73% | 175% | 242% | – | –
4 | CCCCCCCCCCCCC(=O)CCC | 65% | 89% | 103% | 175% | 213% | – | –
5 | CCOC(=O)C(C)(C)Oc1ccc(Cl)cc1 [CLOFIBRATE] | 100% | 98% | 106% | – | – | – | –
6 | CCCCCCCCCCCCCCCC(C)=O | 83% | 75% | 74% | 165% | 229% | 76% | –
7 | CCCCCCCCCC(=O)CCCCCC | 89% | 89% | 77% | 169% | 207% | – | –
8 | CCCCCCCCCCC(=O)CCCCC | 70% | 92% | 100% | 168% | 209% | – | –
9 | C#C[C@]1(O)CC[C@H]2[C@@H]3CCc4cc(O)ccc4[C@H]3CC[C@@]21C [ETHINYL ESTRADIOL] | – | – | – | – | – | – | 372%
10 | CCCCCCCCC(=O)CCCCCCC | 102% | 97% | 72% | 167% | 209% | – | –
11 | CCCCCCCCCCCC(=O)CCCC | 63% | 89% | 94% | 165% | 206% | – | –
